The subject of assay [1] is K562. Kind of assay: Induction of apoptosis in human K562 cells assessed as necrotic cells at 2 uM after 24 hrs by Annexin V-FITC/propidium iodide staining-based flow cytometry (reference value: 0.035%). Format: functional. On the technique in general: A flow cytometer gives signals particle by particle.
The test system of assay [2] is K562. Nature of the assay: Induction of apoptosis in human K562 cells assessed as late apoptotic cells at 2 uM after 24 hrs by Annexin V-FITC/propidium iodide staining-based flow cytometry (reference value: 2.83%). In kind it is functional.
Assay [3] relates to K562. Kind of assay: Induction of apoptosis in human K562 cells assessed as early apoptotic cells at 2 uM after 24 hrs by Annexin V-FITC/propidium iodide staining-based flow cytometry (reference value: 4.78%). Format: functional.
Assay [4] concerns K562. Kind of assay: Induction of apoptosis in human K562 cells assessed as viable cells at 2 uM after 24 hrs by Annexin V-FITC/propidium iodide staining-based flow cytometry (reference value: 92.4%). Format: functional. The conditions noted are these: Homo sapiens, K562, 24 h; read-out: Activity.
In assay [5] the test system is K562. Nature of the assay: Induction of apoptosis in human K562 cells assessed as necrotic cells at 1 uM after 24 hrs by Annexin V-FITC/propidium iodide staining-based flow cytometry (reference value: 0.035%). In kind it is functional.
In assay [6] the test system is K562. Nature of the assay: Induction of apoptosis in human K562 cells assessed as late apoptotic cells at 1 uM after 24 hrs by Annexin V-FITC/propidium iodide staining-based flow cytometry (reference value: 2.83%). In kind it is functional.
In assay [7] the test system is K562. Kind of assay: Induction of apoptosis in human K562 cells assessed as early apoptotic cells at 1 uM after 24 hrs by Annexin V-FITC/propidium iodide staining-based flow cytometry (reference value: 4.78%). In kind it is functional.
Assay [8] deals with K562. Nature of the assay: Induction of apoptosis in human K562 cells assessed as viable cells at 1 uM after 24 hrs by Annexin V-FITC/propidium iodide staining-based flow cytometry (reference value: 92.4%). The conditions noted are these: Homo sapiens, K562, 24 h; read-out: Activity. Format: functional.
Assay [9] has as its target Histone deacetylase (HDAC1 and HDAC2) (Homo sapiens, UniProt Q13547+Q92769). Kind of assay: Inhibition of HDAC1/2 in human HeLa cell nuclear extract using COLOR DE LYS as substrate pretreated for 5 mins followed by substrate addition measured after 30 mins by UV-absorption method. In kind it is cell-based.
Another assay deals with Histone deacetylase 1 (Homo sapiens, UniProt Q13547). Nature of the assay: Inhibition of HDAC1 (unknown origin) using substrate after 30 mins by fluorometric analysis.
Chain of Histone deacetylase 1 (Q13547 whole entry): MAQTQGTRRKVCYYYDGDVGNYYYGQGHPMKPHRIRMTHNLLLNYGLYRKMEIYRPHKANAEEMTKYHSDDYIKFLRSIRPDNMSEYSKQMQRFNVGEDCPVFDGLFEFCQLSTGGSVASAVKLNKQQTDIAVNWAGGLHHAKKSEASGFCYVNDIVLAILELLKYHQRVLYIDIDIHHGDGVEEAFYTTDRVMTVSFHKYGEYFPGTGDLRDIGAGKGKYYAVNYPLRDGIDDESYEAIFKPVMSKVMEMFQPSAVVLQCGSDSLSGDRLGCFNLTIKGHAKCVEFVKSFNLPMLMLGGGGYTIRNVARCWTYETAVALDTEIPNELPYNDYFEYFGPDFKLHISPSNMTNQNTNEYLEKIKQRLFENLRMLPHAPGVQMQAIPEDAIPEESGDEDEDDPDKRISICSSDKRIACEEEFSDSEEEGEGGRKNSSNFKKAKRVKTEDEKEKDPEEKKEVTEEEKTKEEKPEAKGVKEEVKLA
Assay [10] concerns the target T1, Protein deacetylase HDAC6 (Homo sapiens, UniProt Q9UBN7).
T1 sequence (Q9UBN7 whole entry): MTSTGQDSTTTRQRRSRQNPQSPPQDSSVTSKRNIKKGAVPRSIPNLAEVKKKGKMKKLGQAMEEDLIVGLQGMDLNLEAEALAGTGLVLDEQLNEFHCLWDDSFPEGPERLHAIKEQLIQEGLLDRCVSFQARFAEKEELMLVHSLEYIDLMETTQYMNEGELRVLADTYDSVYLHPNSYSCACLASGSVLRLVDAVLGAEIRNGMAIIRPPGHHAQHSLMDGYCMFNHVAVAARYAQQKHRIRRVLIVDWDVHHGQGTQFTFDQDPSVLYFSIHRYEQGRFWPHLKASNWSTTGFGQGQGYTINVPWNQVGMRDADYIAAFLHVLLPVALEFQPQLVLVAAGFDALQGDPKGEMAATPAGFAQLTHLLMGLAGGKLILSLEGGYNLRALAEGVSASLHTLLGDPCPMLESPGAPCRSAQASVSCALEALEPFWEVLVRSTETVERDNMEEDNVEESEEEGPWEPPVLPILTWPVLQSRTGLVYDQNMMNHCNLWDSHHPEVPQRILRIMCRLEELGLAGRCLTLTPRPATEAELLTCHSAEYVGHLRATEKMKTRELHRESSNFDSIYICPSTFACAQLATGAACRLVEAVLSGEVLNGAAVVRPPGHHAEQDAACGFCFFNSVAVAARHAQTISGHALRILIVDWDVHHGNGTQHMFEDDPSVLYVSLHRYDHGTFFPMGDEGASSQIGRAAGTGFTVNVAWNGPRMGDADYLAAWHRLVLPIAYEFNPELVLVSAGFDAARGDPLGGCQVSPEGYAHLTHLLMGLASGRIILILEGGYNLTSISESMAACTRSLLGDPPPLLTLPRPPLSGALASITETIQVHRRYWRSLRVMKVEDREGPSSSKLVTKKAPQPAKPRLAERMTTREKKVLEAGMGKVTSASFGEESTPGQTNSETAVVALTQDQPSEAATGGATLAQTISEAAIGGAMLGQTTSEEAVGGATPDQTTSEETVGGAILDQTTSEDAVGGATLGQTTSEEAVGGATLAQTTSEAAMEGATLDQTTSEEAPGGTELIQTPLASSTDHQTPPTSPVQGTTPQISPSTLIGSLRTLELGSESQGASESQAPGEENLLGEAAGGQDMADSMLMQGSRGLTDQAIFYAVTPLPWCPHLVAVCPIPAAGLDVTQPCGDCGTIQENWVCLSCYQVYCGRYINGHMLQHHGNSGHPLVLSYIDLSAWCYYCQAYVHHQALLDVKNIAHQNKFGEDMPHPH
Kind of assay: Inhibition of HDAC6 (unknown origin) using substrate after 30 mins by fluorometric analysis.

A further assay addresses T2, Histone deacetylase 8 (Homo sapiens, UniProt Q9BY41).
T2 sequence (Q9BY41 whole entry): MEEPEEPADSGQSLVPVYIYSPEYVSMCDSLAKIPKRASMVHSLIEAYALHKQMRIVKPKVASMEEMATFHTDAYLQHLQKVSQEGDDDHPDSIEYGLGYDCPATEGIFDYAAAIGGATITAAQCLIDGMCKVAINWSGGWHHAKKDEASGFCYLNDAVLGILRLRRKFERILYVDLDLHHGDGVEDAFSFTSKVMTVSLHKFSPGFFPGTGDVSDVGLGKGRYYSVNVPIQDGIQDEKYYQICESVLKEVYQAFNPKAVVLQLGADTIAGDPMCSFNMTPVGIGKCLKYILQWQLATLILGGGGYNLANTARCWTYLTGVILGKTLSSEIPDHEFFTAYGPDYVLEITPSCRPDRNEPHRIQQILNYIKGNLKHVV
Nature of the assay: Inhibition of HDAC8 (unknown origin) using substrate after 30 mins by fluorometric analysis.

In the next assay the test system is MOLT-4. Kind of assay: Antiproliferative activity against human MOLT4 cells after 48 hrs by MTT assay. In kind it is functional, cell-based. To be noted: MOLT-4, 48 h. For orientation: Tetrazolium dyes change colour on reduction, which living cells bring about.
In a further assay the test system is HEL. Kind of assay: Antiproliferative activity against human HEL cells after 48 hrs by MTT assay. Format: functional, cell-based.
Assay [11] has as its system K562. Nature of the assay: Antiproliferative activity against human K562 cells after 48 hrs by MTT assay. Format: functional, cell-based. To be noted: K562, 48 h.
Assay [12] relates to PC-3. Kind of assay: Antiproliferative activity against human PC3 cells after 48 hrs by MTT assay. In kind it is functional, cell-based. The conditions noted are these: PC-3, 48 h. The method, boiled down:
(§1)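 Cells grown in RPMI1640 with 10% FBS at 37°C, 5% CO2. Seeded at 4000–5000 cells/well for 8 h, then exposed to a range of compound concentrations for 48 h. 0.5% MTT solution added for 4 h, formazan dissolved in DMSO, absorbance read at 570 nm. IC50 derived from inhibition ratios, given as mean ± standard deviation of two or three separate determinations.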

For a further assay, the system named is HeLa. Nature of the assay: Antiproliferative activity against human HeLa cells after 48 hrs by MTT assay. Format: functional, cell-based. The procedure, abridged:
as §1

Assay [13] in a line: Inhibition of Class 1 histone deacetylase in human K562 cells using Boc-Lys (acetyl)-AMC as substrate preincubated with compound for 3 hrs followed by substrate addition measured after 3 hrs by fluorometric analysis. In kind it is cell-based.
Assay [14] is described as follows: Inhibition of Class 2a histone deacetylase in human K562 cells using Boc-Lys-(epsilon-trifluoromethylacetyl)-AMC as substrate preincubated with compound for 3 hrs followed by substrate addition measured after 3 hrs by fluorometric analysis. In kind it is cell-based.
The subject of assay [15] is K562. Kind of assay: Induction of apoptosis in human K562 cells after 24 hrs by Annexin V-FITC/propidium iodide staining-based flow cytometric method. Format: functional, cell-based.
Assay [16] has as its system K562. Kind of assay: Potency index, ratio of vorinostat IC50 to compound IC50 for human K562 cells. In kind it is functional. The method, boiled down:
(§2)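 Cells were grown in RPMI1640 with 10% FBS at 37°C and 5% CO2, seeded at 4000–5000 cells/well for 8 h, then exposed to a compound concentration series for 48 h. MTT (0.5%) was added for 4 h and formazan dissolved in DMSO. A570 was read and IC50 derived from inhibition ratios.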

Assay [17] relates to PC-3. Nature of the assay: Potency index, ratio of vorinostat IC50 to compound IC50 for human PC3 cells. In kind it is functional. The method, boiled down: as §2

Structures are written as SMILES.

Take `O=C(/C=C/c1ccc(CNCc2ccc3cccc(Cl)c3n2)cc1)NO`: the Activity in the assay with K562 [1] was found to be 0.174%; in the assay on K562 [2] it was 2.96%; with K562 [3], 56.2%; in the assay with K562 [5] it was 0.145%; in the assay on K562 [6], 3.75%; in the assay with K562 [7], 38.2%. Moreover, in the assay on K562 [15], the Activity result was “Dose-dependent effect”. Moreover, the viability at 2 µM in the assay on K562 [4] was found to be 40.7%. Moreover, the viability at 1 µM in the assay with K562 [8] is 57.9%. Besides, the concentration for half-maximal inhibition (IC50) (usually the midpoint of a concentration-inhibition curve) stood at 275 nM in [9]; 95 nM at Histone deacetylase 1; 36.5 nM in [10]; 911 nM on Histone deacetylase 8; 160 nM with MOLT-4; 110 nM with HEL. Besides, the IC50 in the assay with K562 [11] amounted to 360 nM; in the assay on PC-3 [12], 2920 nM; in the assay on HeLa, 1820 nM; in assay [13] it was 64 nM; in [14] it was 4210 nM. For the same compound, the “Ratio IC50” value in the assay with K562 [16] and in the assay with PC-3 [17] was 3 - 5 in each case.
Take `O=C(/C=C/c1ccc(CNCc2ccc3ccccc3n2)cc1)NO`: the Activity stood at 0.072% in the assay with K562 [1]; 2.16% with K562 [2]; 58.2% in the assay on K562 [3]; 0.121% in the assay on K562 [5]; 1.95% in the assay on K562 [6]; 34.5% in the assay on K562 [7]. For the same compound, in the assay with K562 [15], the Activity entry is “Dose-dependent effect”. Also, the viability at 2 µM in the assay on K562 [4] is 39.6%. The viability at 1 µM in the assay with K562 [8] was determined as 63.4%. In addition, the IC50 in assay [9] came out at 138 nM; at Histone deacetylase 1 it was 72.5 nM; in assay [10], 49.5 nM; against Histone deacetylase 8 it was 442 nM; in the assay with MOLT-4, 240 nM; with HEL it was 150 nM. In addition, the IC50 in the assay with K562 [11] stood at 510 nM; in the assay with PC-3 [12] it was 3080 nM; with HeLa, 2200 nM; in assay [13], 108 nM; in assay [14] it was 5210 nM. The “Ratio IC50” value in the assay on K562 [16] and in the assay on PC-3 [17] was 3 - 5 throughout.

(Values after ChEMBL document CHEMBL4033620, “Design, synthesis and biological evaluation of quinoline derivatives as HDAC class I inhibitors” (Eur J Med Chem, 2017).)
